Assay results: ChEMBL document CHEMBL1148725, “2,2,2-Trichloro-N-({2-[2-(dimethylamino)ethyl]-1,3-dioxo-2,3-dihydro-1H-benzo[de]isoquinolin- 5-yl}carbamoyl)acetamide (UNBS3157), a novel nonhematotoxic naphthalimide derivative with potent antitumor activity” (J Med Chem, 2007)

Test system: not listed separately
Experiment: Antiproliferative activity against Hs683 cells after 72 hrs by MTT assay
Type: functional, cell-based, Homo sapiens, Hs 683
Conditions: Homo sapiens, Hs 683, 72 h
Summary of the method: (§1)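 Cells cultured with each compound for three days; growth then read by the MTT colorimetric assay and reported as IC50 (µM).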
For COc1cc(/C=N\c2cc3c4c(cccc4c2)C(=O)N(CCN(C)C)C3=O)cc(OC)c1OC, the IC50 was over 10 µM.
CN(C)CCN1C(=O)c2cccc3cc(NC(=O)CCCCl)cc(c23)C1=O gave an IC50 of over 10 µM.
With CN(C)CCN1C(=O)c2cccc3cc(NC(=O)Nc4ccc(Cl)cc4)cc(c23)C1=O the IC50 was 2.8 µM.
CN(C)CCN1C(=O)c2cccc3cc(NC(=O)C(Cl)(Cl)Cl)cc(c23)C1=O gave an IC50 of over 10 µM.
Work on CN(C)CCN1C(=O)c2cccc3cc(NC(=S)Nc4ccc(Cl)cc4)cc(c23)C1=O yielded an IC50 of over 10 µM.
Work on CCOC(=O)c1ccc(NC(=O)Nc2cc3c4c(cccc4c2)C(=O)N(CCN(C)C)C3=O)cc1 yielded an IC50 of 2.1 µM.
With CN(C)CCN1C(=O)c2cccc3cc(NC(=O)C(F)(F)F)cc(c23)C1=O the IC50 was 8.7 µM.
For CN(C)CCN1C(=O)c2cccc3cc(NC(=O)NC(=O)c4ccccc4)cc(c23)C1=O, the IC50 was 3 µM.

Test system: not listed separately
Experiment: Antiproliferative activity against U373MG cells after 72 hrs by MTT assay
Type: functional, cell-based, Homo sapiens, U-373MG ATCC
Conditions: Homo sapiens, U373 MG, 72 h
Summary of the method: as §1
COc1cc(/C=N\c2cc3c4c(cccc4c2)C(=O)N(CCN(C)C)C3=O)cc(OC)c1OC showed an IC50 of 6.4 µM.
CN(C)CCN1C(=O)c2cccc3cc(NC(=O)CCCCl)cc(c23)C1=O gave an IC50 of over 10 µM.
With CN(C)CCN1C(=O)c2cccc3cc(NC(=O)Nc4ccc(Cl)cc4)cc(c23)C1=O the IC50 was 3.6 µM.
Work on CN(C)CCN1C(=O)c2cccc3cc(NC(=O)C(Cl)(Cl)Cl)cc(c23)C1=O yielded an IC50 of 8.9 µM.
CN(C)CCN1C(=O)c2cccc3cc(NC(=S)Nc4ccc(Cl)cc4)cc(c23)C1=O showed an IC50 of over 10 µM.
For CCOC(=O)c1ccc(NC(=O)Nc2cc3c4c(cccc4c2)C(=O)N(CCN(C)C)C3=O)cc1, the IC50 was 2.1 µM.
In the case of CN(C)CCN1C(=O)c2cccc3cc(NC(=O)C(F)(F)F)cc(c23)C1=O, the IC50 is reported as 8.1 µM.
With CN(C)CCN1C(=O)c2cccc3cc(NC(=O)NC(=O)c4ccccc4)cc(c23)C1=O the IC50 was 3.4 µM.

Test system: HCT-15
Experiment: Antiproliferative activity against HCT15 cells after 72 hrs by MTT assay
Type: functional, cell-based, Homo sapiens
Conditions: Homo sapiens, HCT-15, 72 h
Summary of the method: as §1
Work on COc1cc(/C=N\c2cc3c4c(cccc4c2)C(=O)N(CCN(C)C)C3=O)cc(OC)c1OC yielded an IC50 of over 10 µM.
Work on CN(C)CCN1C(=O)c2cccc3cc(NC(=O)CCCCl)cc(c23)C1=O yielded an IC50 of over 10 µM.
For CN(C)CCN1C(=O)c2cccc3cc(NC(=O)Nc4ccc(Cl)cc4)cc(c23)C1=O, the IC50 was 3.1 µM.
Work on CN(C)CCN1C(=O)c2cccc3cc(NC(=O)C(Cl)(Cl)Cl)cc(c23)C1=O yielded an IC50 of over 10 µM.
CN(C)CCN1C(=O)c2cccc3cc(NC(=S)Nc4ccc(Cl)cc4)cc(c23)C1=O gave an IC50 of over 10 µM.
CCOC(=O)c1ccc(NC(=O)Nc2cc3c4c(cccc4c2)C(=O)N(CCN(C)C)C3=O)cc1 showed an IC50 of 7.4 µM.
CN(C)CCN1C(=O)c2cccc3cc(NC(=O)C(F)(F)F)cc(c23)C1=O showed an IC50 of over 10 µM.
In the case of CN(C)CCN1C(=O)c2cccc3cc(NC(=O)NC(=O)c4ccccc4)cc(c23)C1=O, the IC50 is reported as 3.4 µM.

Test system: LoVo
Experiment: Antiproliferative activity against LoVo cells after 72 hrs by MTT assay
Type: functional, cell-based, Homo sapiens
Conditions: Homo sapiens, LoVo, 72 h
Summary of the method: as §1
COc1cc(/C=N\c2cc3c4c(cccc4c2)C(=O)N(CCN(C)C)C3=O)cc(OC)c1OC gave an IC50 of 5 µM.
Work on CN(C)CCN1C(=O)c2cccc3cc(NC(=O)CCCCl)cc(c23)C1=O yielded an IC50 of 10 µM.
With CN(C)CCN1C(=O)c2cccc3cc(NC(=O)Nc4ccc(Cl)cc4)cc(c23)C1=O the IC50 was 2 µM.
CN(C)CCN1C(=O)c2cccc3cc(NC(=O)C(Cl)(Cl)Cl)cc(c23)C1=O gave an IC50 of 6.4 µM.
With CN(C)CCN1C(=O)c2cccc3cc(NC(=S)Nc4ccc(Cl)cc4)cc(c23)C1=O the IC50 was 8.7 µM.
With CCOC(=O)c1ccc(NC(=O)Nc2cc3c4c(cccc4c2)C(=O)N(CCN(C)C)C3=O)cc1 the IC50 was 1.5 µM.
Compound CN(C)CCN1C(=O)c2cccc3cc(NC(=O)C(F)(F)F)cc(c23)C1=O has an IC50 of 4.5 µM.
Work on CN(C)CCN1C(=O)c2cccc3cc(NC(=O)NC(=O)c4ccccc4)cc(c23)C1=O yielded an IC50 of 2.1 µM.

Test system: A549
Experiment: Antiproliferative activity against A549 cells after 72 hrs by MTT assay
Type: functional, cell-based, Homo sapiens
Conditions: Homo sapiens, A549, 72 h
Summary of the method: as §1
Work on COc1cc(/C=N\c2cc3c4c(cccc4c2)C(=O)N(CCN(C)C)C3=O)cc(OC)c1OC yielded an IC50 of 6.7 µM.
Work on CN(C)CCN1C(=O)c2cccc3cc(NC(=O)CCCCl)cc(c23)C1=O yielded an IC50 of over 10 µM.
Work on CN(C)CCN1C(=O)c2cccc3cc(NC(=O)Nc4ccc(Cl)cc4)cc(c23)C1=O yielded an IC50 of 1.9 µM.
Compound CN(C)CCN1C(=O)c2cccc3cc(NC(=O)C(Cl)(Cl)Cl)cc(c23)C1=O has an IC50 of 10 µM.
In the case of CN(C)CCN1C(=O)c2cccc3cc(NC(=S)Nc4ccc(Cl)cc4)cc(c23)C1=O, the IC50 is reported as over 10 µM.
In the case of CCOC(=O)c1ccc(NC(=O)Nc2cc3c4c(cccc4c2)C(=O)N(CCN(C)C)C3=O)cc1, the IC50 is reported as 1.6 µM.
Work on CN(C)CCN1C(=O)c2cccc3cc(NC(=O)C(F)(F)F)cc(c23)C1=O yielded an IC50 of 9.5 µM.
Work on CN(C)CCN1C(=O)c2cccc3cc(NC(=O)NC(=O)c4ccccc4)cc(c23)C1=O yielded an IC50 of 2 µM.

Test system: MCF7
Experiment: Antiproliferative activity against MCF7 cells after 72 hrs by MTT assay
Type: functional, cell-based, Homo sapiens
Conditions: Homo sapiens, MCF7, 72 h
Summary of the method: as §1
COc1cc(/C=N\c2cc3c4c(cccc4c2)C(=O)N(CCN(C)C)C3=O)cc(OC)c1OC gave an IC50 of over 10 µM.
Compound CN(C)CCN1C(=O)c2cccc3cc(NC(=O)CCCCl)cc(c23)C1=O has an IC50 of over 10 µM.
CN(C)CCN1C(=O)c2cccc3cc(NC(=O)Nc4ccc(Cl)cc4)cc(c23)C1=O showed an IC50 of 2.4 µM.
With CN(C)CCN1C(=O)c2cccc3cc(NC(=O)C(Cl)(Cl)Cl)cc(c23)C1=O the IC50 was over 10 µM.
Compound CN(C)CCN1C(=O)c2cccc3cc(NC(=S)Nc4ccc(Cl)cc4)cc(c23)C1=O has an IC50 of over 10 µM.
In the case of CCOC(=O)c1ccc(NC(=O)Nc2cc3c4c(cccc4c2)C(=O)N(CCN(C)C)C3=O)cc1, the IC50 is reported as 3.1 µM.
In the case of CN(C)CCN1C(=O)c2cccc3cc(NC(=O)C(F)(F)F)cc(c23)C1=O, the IC50 is reported as 9.6 µM.
CN(C)CCN1C(=O)c2cccc3cc(NC(=O)NC(=O)c4ccccc4)cc(c23)C1=O showed an IC50 of 3.6 µM.

Test system: not listed separately
Experiment: Toxicity in ip dosed B6D2F1 mouse
Type: organism-based
Conditions: in vivo
Summary of the method: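 Acute MTD was set by a single i.p. dose to groups of three healthy female B6D2F1 mice, at 2.5, 5, 10, 20, 40, 80 and 160 mg/kg. The MTD is the dose just below the lowest dose that killed at least one mouse.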
For COc1cc(/C=N\c2cc3c4c(cccc4c2)C(=O)N(CCN(C)C)C3=O)cc(OC)c1OC, the MTD was over 80 mg/kg.
Work on CN(C)CCN1C(=O)c2cccc3cc(NC(=O)CCCCl)cc(c23)C1=O yielded an MTD of over 80 mg/kg.
CN(C)CCN1C(=O)c2cccc3cc(NC(=O)Nc4ccc(Cl)cc4)cc(c23)C1=O showed an MTD of 80 mg/kg.
Compound CN(C)CCN1C(=O)c2cccc3cc(NC(=O)C(Cl)(Cl)Cl)cc(c23)C1=O has an MTD of over 80 mg/kg.
Work on CN(C)CCN1C(=O)c2cccc3cc(NC(=S)Nc4ccc(Cl)cc4)cc(c23)C1=O yielded an MTD of over 80 mg/kg.
CCOC(=O)c1ccc(NC(=O)Nc2cc3c4c(cccc4c2)C(=O)N(CCN(C)C)C3=O)cc1 gave an MTD of over 80 mg/kg.
CN(C)CCN1C(=O)c2cccc3cc(NC(=O)C(F)(F)F)cc(c23)C1=O showed an MTD of 40 mg/kg.
Compound CN(C)CCN1C(=O)c2cccc3cc(NC(=O)NC(=O)c4ccccc4)cc(c23)C1=O has an MTD of 40 mg/kg.

Test system: L1210
Experiment: Antitumor activity in L1210 cells xenografted B6D2F1 mouse at 20 mg/kg, ip relative to control
Type: functional
Conditions: route intraperitoneal
Summary of the method: (§2)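 Mice grafted with L1210 leukaemia cells on day 0, then dosed i.p. four times weekly on days 1-4 and 8-11. Five mice per group. Outcome is %T/C, the median survival of treated over control. Kruskal-Wallis test followed by Dunn comparisons against control.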
For CN(C)CCN1C(=O)c2cccc3cc(NC(=O)C(Cl)(Cl)Cl)cc(c23)C1=O, the Activity was 150%.

Test system: L1210
Experiment: Antitumor activity in L1210 cells xenografted B6D2F1 mouse at 40 mg/kg, ip relative to control
Type: functional
Conditions: route intraperitoneal
Summary of the method: as §2
CN(C)CCN1C(=O)c2cccc3cc(NC(=O)C(F)(F)F)cc(c23)C1=O gave an Activity of 124%.
Work on CN(C)CCN1C(=O)c2cccc3cc(NC(=O)NC(=O)c4ccccc4)cc(c23)C1=O yielded an Activity of 140%.

Test system: L1210
Experiment: Antitumor activity in L1210 cells xenografted B6D2F1 mouse at 80 mg/kg, ip relative to control
Type: functional
Conditions: route intraperitoneal
Summary of the method: as §2
For COc1cc(/C=N\c2cc3c4c(cccc4c2)C(=O)N(CCN(C)C)C3=O)cc(OC)c1OC, the Activity was 107%.
In the case of CN(C)CCN1C(=O)c2cccc3cc(NC(=O)CCCCl)cc(c23)C1=O, the Activity is reported as 164%.
Compound CN(C)CCN1C(=O)c2cccc3cc(NC(=O)Nc4ccc(Cl)cc4)cc(c23)C1=O has an Activity of 161%.
With CN(C)CCN1C(=O)c2cccc3cc(NC(=S)Nc4ccc(Cl)cc4)cc(c23)C1=O the Activity was 164%.
CCOC(=O)c1ccc(NC(=O)Nc2cc3c4c(cccc4c2)C(=O)N(CCN(C)C)C3=O)cc1 showed an Activity of 187%.
